According to ChEMBL document CHEMBL4229495 (Bioorg Med Chem, 2018):
pIC50: −log10 of the molar value. Each block holds one compound with its values, some of them ahead of it.

How the values were obtained:
[1] = molecular target: T1, Tyrosyl-DNA phosphodiesterase 1 (Homo sapiens, UniProt Q9NUW8); assay: Inhibition of recombinant Tdp1 (unknown origin) using 5'-(5,6 FAM-aac gtc agg gtc ttc c-BHQ1)-3' as substrate measured every 55 secs for 8 mins by fluorimetric assay
[2] = Cytotoxicity against human A549 cells after 72 hrs by MTT assay; assay type: cell-based
Method in brief: (§1)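 Cells seeded at ~2000 per well and grown 24 h at 37 °C, 5% CO2 in IMDM with 10% FBS plus penicillin/streptomycin. Then exposed to the compound (1 to 100 µM) for 72 h. Viability read by MTT as A570 versus DMSO control. CC50 interpolated from the dose-response curve. Mean ± SD of triplicates.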

[3] = Cytotoxicity against HEK293 cells after 72 hrs by MTT assay; assay type: cell-based; conditions: human; method in brief: as §1
Tdp1 [4] = assay: Selectivity index, ratio of CC50 for human A549 cells to IC50 for recombinant Tdp1 (unknown origin) using 5'-(5,6 FAM-aac gtc agg gtc ttc c-BHQ1)-3' as substrate; assay type: toxicity; conditions: A549 cells (CC50) and recombinant Tdp1 (IC50), probe 5'-(5,6 FAM-aac gtc agg gtc ttc c-BHQ1)-3'
A549 [5] = assay: Potentiation of topotecan-induced cytotoxicity against human A549 cells assessed as topotecan CC50 at 1 uM after 72 hrs by MTT assay (reference value: 111 +/- 27 nM); assay type: functional; conditions: A549, 72 h
Tdp1 [6] = assay: Selectivity index, ratio of CC50 for HEK293 cells to IC50 for recombinant Tdp1 (unknown origin) using 5'-(5,6 FAM-aac gtc agg gtc ttc c-BHQ1)-3' as substrate; assay type: toxicity; conditions: human, HEK293 cells (CC50) and recombinant Tdp1 (IC50), probe 5'-(5,6 FAM-aac gtc agg gtc ttc c-BHQ1)-3'
A549 [7] = assay: Potentiation of topotecan-induced cytotoxicity against human A549 cells assessed as fold reduction in topotecan CC50 at 1 uM after 72 hrs by MTT assay relative to topotecan alone; assay type: functional
Method in brief: (§2)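 A-549 or HEK-293 cells (~2000/well) preincubated 24 h at 37 °C in IMDM with 10% FBS, penicillin/streptomycin, 5% CO2. Then treated with varied topotecan concentrations with or without inhibitor at 1 µM for 72 h. Viability read by MTT (A570) against DMSO control. Topotecan CC50 interpolated from dose-response curves, mean ± SD of triplicates.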

HEK293 = assay: Potentiation of topotecan-induced cytotoxicity against HEK293 cells assessed as fold reduction in topotecan CC50 at 1 uM after 72 hrs by MTT assay relative to topotecan alone; assay type: cell-based; conditions: human, hek293, 72 h; method in brief: as §2
[8] = molecular target: T1, Tyrosyl-DNA phosphodiesterase 1; assay: Inhibition of recombinant Tdp1 (unknown origin) using 5'-([32P]-aac gtc agg gtc ttc c-tyrosine)-3' as substrate measured after 5 mins by electrophoresis method
[9] = molecular target: T1, Tyrosyl-DNA phosphodiesterase 1; assay: Inhibition of recombinant Tdp1 (unknown origin) using 5'-([32P]-aac gtc agg gtc ttc c-BHQ1)-3' as substrate measured after 20 mins by electrophoresis method

T1 sequence (Q9NUW8 whole entry): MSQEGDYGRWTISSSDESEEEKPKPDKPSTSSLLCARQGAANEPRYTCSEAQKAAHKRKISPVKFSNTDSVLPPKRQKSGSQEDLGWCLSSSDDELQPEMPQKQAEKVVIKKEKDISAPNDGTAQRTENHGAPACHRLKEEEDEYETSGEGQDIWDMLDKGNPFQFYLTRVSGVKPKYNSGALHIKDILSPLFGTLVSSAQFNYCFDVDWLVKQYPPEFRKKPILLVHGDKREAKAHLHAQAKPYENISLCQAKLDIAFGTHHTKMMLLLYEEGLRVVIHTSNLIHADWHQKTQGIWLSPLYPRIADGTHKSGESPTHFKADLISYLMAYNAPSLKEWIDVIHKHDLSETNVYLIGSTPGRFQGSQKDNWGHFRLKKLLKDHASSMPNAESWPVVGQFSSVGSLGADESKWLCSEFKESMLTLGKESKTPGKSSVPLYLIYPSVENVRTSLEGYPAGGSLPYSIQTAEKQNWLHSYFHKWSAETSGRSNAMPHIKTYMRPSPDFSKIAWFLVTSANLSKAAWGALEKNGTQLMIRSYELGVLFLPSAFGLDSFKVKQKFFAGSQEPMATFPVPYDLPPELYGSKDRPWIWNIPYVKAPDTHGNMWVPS

SMILES: CC(=O)C1=C(O)C=C2Oc3c4c(c(C)c(O)c3[C@@]2(C)C1=O)O/C(=C\c1cc(C(C)(C)C)cc(C(C)(C)C)c1O)C4=O
- CC50 at 72 h [2]: 6800 nM
- pIC50 [1]: 7.60
- CC50 at 72 h [3]: 14500 nM
- selectivity ratio (Tdp1 [4]): 272
- CC50 (A549 [5]): 558 nM

SMILES: CC(=O)C1=C(O)C=C2Oc3c4c(c(C)c(O)c3[C@@]2(C)C1=O)O/C(=C\c1cc(Br)cs1)C4=O
- pIC50 [1]: 6.22

SMILES: CC(=O)C1=C(O)C=C2Oc3c4c(c(C)c(O)c3[C@@]2(C)C1=O)O/C(=C\c1sccc1C)C4=O
- pIC50 [1]: 6.20

SMILES: COc1ccc(/C=C2\Oc3c(C)c(O)c4c(c3C2=O)OC2=CC(O)=C(C(C)=O)C(=O)[C@@]24C)c(OC)c1OC
- CC50 at 72 h [2]: 4600 nM
- pIC50 [1]: 6.47
- CC50 at 72 h [3]: 20000 nM
- selectivity ratio (Tdp1 [4]): 13.5
- selectivity ratio (Tdp1 [6]): 58.8
- CC50 (A549 [5]): 48 nM
- fold change (FC) (A549 [7]): 2

SMILES: CC(=O)C1=C(O)C=C2Oc3c4c(c(C)c(O)c3[C@@]2(C)C1=O)O/C(=C\c1ccc(Br)cc1)C4=O
- CC50 at 72 h [2]: 10000 nM
- CC50 at 72 h [3]: 14600 nM
- selectivity ratio (Tdp1 [4]): 66.7
- selectivity ratio (Tdp1 [6]): 97.3
- CC50 (A549 [5]): 162 nM

SMILES: CC(=O)C1=C(O)C=C2Oc3c4c(c(C)c(O)c3[C@@]2(C)C1=O)O/C(=C\c1ccc(Br)s1)C4=O
- CC50 at 72 h [2]: 8700 nM
- pIC50 [1]: 7.20
- CC50 at 72 h [3]: 15700 nM
- selectivity ratio (Tdp1 [4]): 138
- selectivity ratio (Tdp1 [6]): 249
- CC50 (A549 [5]): 47 nM
- fold change (FC) (A549 [7]): 2
- fold change (FC) (HEK293): 2 to 4

SMILES: CC(=O)C1=C(O)C=C2Oc3c4c(c(C)c(O)c3[C@@]2(C)C1=O)O/C(=C\c1ccc(Cl)cc1)C4=O
- pIC50 [1]: 5.91

SMILES: CC(=O)C1=C(O)C=C2Oc3c4c(c(C)c(O)c3[C@@]2(C)C1=O)O/C(=C\c1cc(Br)cc(Br)c1)C4=O
- pIC50 [1]: 6.28
- pIC50 [8]: 5.40
- pIC50 [9]: 6.19

SMILES: CC(=O)C1=C(O)C=C2Oc3c4c(c(C)c(O)c3[C@@]2(C)C1=O)O/C(=C\c1cccnc1)C4=O
- pIC50 [1]: 6.35

SMILES: CC(=O)C1=C(O)C=C2Oc3c4c(c(C)c(O)c3[C@@]2(C)C1=O)O/C(=C\c1ccc(O)cc1)C4=O
- pIC50 [1]: 5.80

SMILES: COc1ccccc1/C=C1\Oc2c(C)c(O)c3c(c2C1=O)OC1=CC(O)=C(C(C)=O)C(=O)[C@@]13C
- pIC50 [1]: 6.41

SMILES: CC(=O)C1=C(O)C=C2Oc3c4c(c(C)c(O)c3[C@]2(C)C1=O)O/C(=C\c1cc(C(C)(C)C)cc(C(C)(C)C)c1O)C4=O
- pIC50 [1]: 7.19

SMILES: CC(=O)C1=C(O)C=C2Oc3c4c(c(C)c(O)c3[C@@]2(C)C1=O)O/C(=C\c1ccc(F)cc1)C4=O
- pIC50 [1]: 6.01

SMILES: CC(=O)C1=C(O)C=C2Oc3c4c(c(C)c(O)c3[C@@]2(C)C1=O)O/C(=C\c1ccccc1Br)C4=O
- CC50 at 72 h [2]: 4560 nM
- pIC50 [1]: 6.64
- CC50 at 72 h [3]: 15900 nM
- selectivity ratio (Tdp1 [4]): 19.8
- selectivity ratio (Tdp1 [6]): 69.1
- CC50 (A549 [5]): 48 nM
- fold change (FC) (A549 [7]): 2

SMILES: COc1ccc(/C=C2\Oc3c(C)c(O)c4c(c3C2=O)OC2=CC(O)=C(C(C)=O)C(=O)[C@@]24C)cc1OC
- pIC50 [1]: 5.99

SMILES: CC(=O)C1=C(O)C=C2Oc3c4c(c(C)c(O)c3[C@@]2(C)C1=O)O/C(=C\c1ccccc1)C4=O
- pIC50 [1]: 6.14

SMILES: CC(=O)C1=C(O)C=C2Oc3c4c(c(C)c(O)c3[C@@]2(C)C1=O)O/C(=C\c1ccncc1)C4=O
- pIC50 [1]: 6.09

SMILES: COc1ccc(/C=C2\Oc3c(C)c(O)c4c(c3C2=O)OC2=CC(O)=C(C(C)=O)C(=O)[C@@]24C)cc1
- CC50 at 72 h [2]: 8300 nM
- pIC50 [1]: 6.47
- CC50 at 72 h [3]: 15800 nM
- selectivity ratio (Tdp1 [4]): 24.4
- selectivity ratio (Tdp1 [6]): 46.5
- CC50 (A549 [5]): 90 nM

SMILES: CC(=O)C1=C(O)C=C2Oc3c4c(c(C)c(O)c3[C@@]2(C)C1=O)O/C(=C\c1ccccn1)C4=O
- pIC50 [1]: 6.07

SMILES: CC(=O)C1=C(O)C=C2Oc3c4c(c(C)c(O)c3[C@@]2(C)C1=O)O/C(=C\c1cccc(Br)c1)C4=O
- CC50 at 72 h [2]: 11400 nM
- pIC50 [1]: 6.63
- CC50 at 72 h [3]: 14500 nM
- selectivity ratio (Tdp1 [4]): 49.1
- selectivity ratio (Tdp1 [6]): 62.5
- CC50 (A549 [5]): 132 nM

Continued, in another order:

- pIC50 [1]: 5.44
SMILES: CC(=O)C1=C(O)C=C2Oc3c4c(c(C)c(O)c3[C@@]2(C)C1=O)O/C(=C\c1ccc[nH]1)C4=O

- pIC50 [1]: 6.05
SMILES: CC(=O)C1=C(O)C=C2Oc3c4c(c(C)c(O)c3[C@@]2(C)C1=O)O/C(=C\c1cccs1)C4=O

- pIC50 [1]: 5.26
SMILES: CC(=O)C1=C(O)C=C2Oc3c4c(c(C)c(O)c3[C@@]2(C)C1=O)O/C(=C\c1ccco1)C4=O

- pIC50 [1]: 7.09
SMILES: CC(=O)C1=C(O)C=C2Oc3c4c(c(C)c(O)c3[C@]2(C)C1=O)O/C(=C\c1ccc(Br)s1)C4=O

- pIC50 [1]: 6.08
SMILES: CC(=O)C1=C(O)C=C2Oc3c4c(c(C)c(O)c3[C@@]2(C)C1=O)O/C(=C\c1ccc(C)s1)C4=O

- pIC50 [1]: 6.80
SMILES: CC(=O)C1=C(O)C=C2Oc3c4c(c(C)c(O)c3[C@@]2(C)C1=O)O/C(=C\c1ccc(C)o1)C4=O
- CC50 at 72 h [2]: > 50000 nM
- CC50 at 72 h [3]: > 50000 nM
- selectivity ratio (Tdp1 [4]): > 300
- selectivity ratio (Tdp1 [6]): > 300
- CC50 (A549 [5]): 40 nM
- fold change (FC) (A549 [7]): 2

- pIC50 [1]: 5.48
SMILES: CC(=O)C1=C(O)C=C2Oc3c4c(c(C)c(O)c3[C@@]2(C)C1=O)O/C(=C\c1ccsc1)C4=O

- pIC50 [1]: < 4.82
SMILES: CC(=O)C1=C(O)C=C2Oc3c4c(c(C)c(O)c3[C@@]2(C)C1=O)O/C(=C\C1CCCCC1)C4=O

- pIC50 [1]: 5.17
SMILES: CC(=O)C1=C(O)C=C2Oc3c4c(c(C)c(O)c3[C@@]2(C)C1=O)O/C(=C\c1ccoc1)C4=O
